In ChEMBL document CHEMBL3994631, “Design, synthesis, structure-activity relationship and mechanism of action studies of a series of 4-chloro-1-phthalazinyl hydrazones as a potent agent against Leishmania braziliensis” (Eur J Med Chem, 2017):
Active and inactive are the calls of the source. The rule behind the calls is not given here.

How the values were obtained:
Leishmania braziliensis [1] = test: Antileishmanial activity against Leishmania braziliensis MHOM/CO/87/UA301 promastigote forms isolated from infected Balb/c mouse assessed as parasite growth inhibition at 20 uM after 96 hrs by MTT assay relative to control; format: functional; details: MHOM/CO/87/UA301, 96 h, read-out: GI
In short: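 Promastigotes in LIT + 10% FBS at 2x10^6/mL exposed to a single 20 μM concentration for 96 h at 29 °C. MTT (1 mg/mL) added for 4 h in darkness, cells lysed with acidic isopropanol, read at 570 nm. Inhibition relative to untreated parasites; means of three independent experiments.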

Leishmania braziliensis [2] = test: Antileishmanial activity against Leishmania braziliensis MHOM/CO/87/UA301 promastigote forms isolated from infected Balb/c mouse by neubauer chamber method; format: functional
In short: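 Promastigotes seeded at 1x10^6/mL in LIT medium at 29 °C with 0.1–10 μM compound. Growth followed daily by Neubauer chamber counting; three independent experiments per concentration. EC50 obtained by nonlinear regression of concentration–response data.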

Leishmania braziliensis [3] = test: Inhibition of DHFR in Leishmania braziliensis MHOM/CO/87/UA301 promastigote forms assessed as growth inhibition at 2 uM after 72 hrs in presence of folinic acid by neubauer chamber method
[4] = Cytotoxicity against mouse BMDM assessed as reduction in cell viability after 48 hrs by MTT assay; format: cell-based; details: bone marrow-derived macrophages (BMDM), read-out: LC50
In short: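 Mouse bone-marrow macrophages (BMDM) were differentiated in L-929 conditioned medium and kept at 37 °C, 5% CO2, 90% humidity. Cells at 5×10^4 cells/mL were exposed to compounds at 10 to 100 µM for 48 h. Read-out was MTT reduction as a percentage of control cells. LC50 is the mean of three independent experiments.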

Leishmania braziliensis [5] = test: Potency index, ratio of miltefosine EC50 to compound EC50 for Leishmania braziliensis MHOM/CO/87/UA301 promastigote forms isolated from infected Balb/c mouse; format: functional
Leishmania braziliensis [6] = test: Antileishmanial activity against Leishmania braziliensis MHOM/CO/87/UA301 amastigote forms infected in mouse BMDM after 96 hrs by Giemsa staining based assay; format: functional; details: MHOM/CO/87/UA301, BMDM
In short: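 BMDM mixed 1:10 with L. braziliensis promastigotes in DMEM + 10% FBS on glass coverslips, 18 h at 37 °C, 5% CO2. Medium then replaced with medium containing compound and incubated 96 h under the same conditions. Giemsa-stained macrophages counted for % total and % infected macrophages and amastigotes per macrophage; triplicate.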

[7] = Selectivity index, ratio of LC50 for mouse BMDM to EC50 for Leishmania braziliensis MHOM/CO/87/UA301 amastigote forms infected in mouse BMDM
Leishmania braziliensis [8] = test: Ratio of EC50 for Leishmania braziliensis MHOM/CO/87/UA301 amastigote forms infected in mouse BMDM to EC50 for Leishmania braziliensis MHOM/CO/87/UA301 promastigote forms; format: functional
Leishmania braziliensis [9] = test: Antileishmanial activity against Leishmania braziliensis MHOM/CO/87/UA301 amastigote forms infected in mouse BMDM assessed as induction of nitrite production after 48 hrs by Griess assay; format: functional
In short: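 Macrophages infected with L. braziliensis were incubated 48 h with compound at 0.08, 0.80 and 8.0 μM. Controls: untreated infected and uninfected macrophages, three wells each. Nitrite in supernatants measured by Griess reaction against a sodium nitrite standard (detection limit 1.56 μM). Triplicate; expressed as % of untreated infected macrophages.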

Leishmania braziliensis [10] = test: Antileishmanial activity against Leishmania braziliensis MHOM/CO/87/UA301 promastigote forms isolated from infected Balb/c mouse assessed as induction of oxidative stress by measuring reduction in mitochondrial dehydrogenase activity at 20 uM by MTT assay; format: functional; details: TDE = time-dependent effect
In short: (§1)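 10^6 promastigotes in 500 μL per well treated with 20 μM compound at 28 °C, with untreated wells for each time point; sampled between 30 and 180 min. Cells counted, then MTT added (50 μL of 5 mg/mL in PBS) for 4 h. Stopped with acidic isopropanol, read at 570 nm. Pmdh (%) taken relative to untreated parasites as 100%; triplicate.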

Leishmania braziliensis [11] = test: Cytotoxicity against Leishmania braziliensis MHOM/CO/87/UA301 promastigote forms assessed as cell death at 20 uM after 30 mins by MTT assay; details: 0.5 h; in short: as §1
Leishmania braziliensis [12] = test: Inhibition of CuZn-SOD in Leishmania braziliensis MHOM/CO/87/UA301 promastigote forms assessed as reduction in superoxide level at 0.012 to 1.2 uM after 30 mins by spectrophotometric based xanthine oxidase coupled enzyme assay
In short: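 Promastigotes (4 million in 500 μL) treated at 0.012, 0.12 and 1.2 μM, then pelleted. Sonicated in STE buffer pH 7.8 and centrifuged; protein measured by Bradford. SOD activity read as NBT reduction by superoxide from xanthine/xanthine oxidase (8.4 U) with EDTA, Na2CO3 and albumin. 30 min at 27 °C, CuCl2 added, A595 measured; controls without xanthine oxidase; triplicate.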

Leishmania braziliensis [13] = test: Inhibition of DHFR in Leishmania braziliensis MHOM/CO/87/UA301 promastigote forms assessed as growth inhibition at 0.5 uM after 72 hrs in presence of folinic acid by neubauer chamber method
Leishmania braziliensis [14] = test: Antileishmanial activity against Leishmania braziliensis MHOM/CO/87/UA301 promastigote forms isolated from infected Balb/c mouse assessed as induction of oxidative stress by measuring reduction in mitochondrial dehydrogenase activity at 20 uM after 30 to 180 mins by MTT assay; format: functional; in short: as §1
Leishmania braziliensis [15] = test: Inhibition of DHFR in Leishmania braziliensis MHOM/CO/87/UA301 promastigote forms assessed as growth inhibition at 10 uM after 72 hrs in presence of folinic acid by neubauer chamber method

SMILES | EC50 (Leishmania braziliensis [2]) [µM] | inhibition of growth at 20 µM (Leishmania braziliensis [1]) [%] | further results
CN(Cc1cnc2nc(N)nc(N)c2n1)c1ccc(C(=O)N[C@@H](CCC(=O)O)C(=O)O)cc1 |  |  | inhibition (Leishmania braziliensis [3]): Active
C/C(=N\Nc1nnc(Cl)c2ccccc12)c1ccc(O)cc1 | > 20 | 22.9 | 
Fc1ccc(/C=N/Nc2nnc(Cl)c3ccccc23)cc1 | > 20 | 17.8 | 
O=[N+]([O-])c1ccc(C=NNc2nnc(Cl)c3ccccc23)s1 | 3.2 | 11.5 to 88.5 | CC50 at 48 h [4]: < 10 µM; Ratio EC50 (Leishmania braziliensis [5]): 8
O=[N+]([O-])c1ccc(C=NNc2nnc(Cl)c3ccccc23)o1 | 0.12 | 13.5 to 86.5 | CC50 at 48 h [4]: 14 µM; EC50 (Leishmania braziliensis [6]): 0.59 µM; Selectivity Index [7]: 23.7; Ratio EC50 (Leishmania braziliensis [8]): 4.9; Ratio EC50 (Leishmania braziliensis [5]): 208; Activity (Leishmania braziliensis [9]): Dose-dependent effect; Activity (Leishmania braziliensis [10]): Tde; Activity (Leishmania braziliensis [11]): Non-Toxic; inhibition (Leishmania braziliensis [12]): inactive; inhibition (Leishmania braziliensis [13]): inactive
Clc1nnc(N/N=C/c2ccccc2)c2ccccc12 | > 20 | 8.46 | 
C/C(=N\Nc1nnc(Cl)c2ccccc12)c1ccc([N+](=O)[O-])cc1 | > 20 | 19.1 | 
Clc1cccc(/C=N/Nc2nnc(Cl)c3ccccc23)c1 | > 20 | 7.03 | 
CCCCCCCCCCCCCCCCOP(=O)([O-])OCC[N+](C)(C)C [MILTEFOSINE] | 20 to 25 | 67.8 | CC50 at 48 h [4]: 125 µM; Activity (Leishmania braziliensis [14]): inactive; inhibition (Leishmania braziliensis [15]): inactive
Clc1nnc(NN=Cc2ccc(Br)cc2)c2ccccc12 | > 20 | 17.2 | 
Clc1nnc(N/N=C/c2cccc(Br)c2)c2ccccc12 | > 20 | 5.89 | 
Clc1nnc(N/N=C/c2ccco2)c2ccccc12 | ≥ 20 | 40.9 to 59.1 | 
C/C(=N\Nc1nnc(Cl)c2ccccc12)c1ccccc1 | > 20 | 37 | 
O=[N+]([O-])c1cccc(/C=N/Nc2nnc(Cl)c3ccccc23)c1 | > 20 | 10.6 | 
COc1cc([N+](=O)[O-])ccc1/C=N/Nc1nnc(Cl)c2ccccc12 | > 20 | 11.9 | 

More lines, main results first:

EC50 (Leishmania braziliensis [2]) [µM] | SMILES | inhibition of growth at 20 µM (Leishmania braziliensis [1]) [%] | further results
> 20 | C/C(=N\Nc1nnc(Cl)c2ccccc12)c1ccc(Cl)cc1Cl | 37.5 | 
> 20 | C/C(=N\Nc1nnc(Cl)c2ccccc12)c1cc(Cl)ccc1Cl | 20 | 
> 20 | C/C(=N\Nc1nnc(Cl)c2ccccc12)c1cccc([N+](=O)[O-])c1 | 9.46 | 
< 20 | O=[N+]([O-])c1ccc(C=NNc2nnc(Cl)c3ccccc23)cc1 | 41.9 to 58.1 | 
> 20 | Oc1ccccc1/C=N\Nc1nnc(Cl)c2ccccc12 | 33.9 to 64.2 | 
> 20 | Clc1ccc(C=NNc2nnc(Cl)c3ccccc23)cc1 | 16.8 | 
> 20 | C/C(=N\Nc1nnc(Cl)c2ccccc12)c1ccc(Br)cc1 | 10.6 | 
